Test results from the M2OR odorant receptor database.
Substitutions are numbered along the chain they refer to.

What was measured:
Conditions in all cases: stereoisomer not certain
OR51A2 (Homo sapiens) = biological target: T1, OR51A2 (Homo sapiens) (UniProt Q8NGJ7)
T1 sequence (whole entry): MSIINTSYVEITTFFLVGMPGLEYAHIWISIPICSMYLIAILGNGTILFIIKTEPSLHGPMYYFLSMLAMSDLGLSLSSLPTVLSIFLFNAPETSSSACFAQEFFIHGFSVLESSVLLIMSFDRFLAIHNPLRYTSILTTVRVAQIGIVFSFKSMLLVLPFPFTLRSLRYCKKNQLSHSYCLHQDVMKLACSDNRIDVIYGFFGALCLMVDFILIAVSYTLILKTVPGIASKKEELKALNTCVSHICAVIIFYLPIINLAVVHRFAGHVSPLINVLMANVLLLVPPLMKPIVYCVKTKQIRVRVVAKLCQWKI
In short: (§1)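 Transient luciferase assays in mammalian cell lines were common, though methods varied by source. The values come from published papers and their supplementary material, with extra details from the original authors when needed. Responsive refers to a measured signal the original authors judged statistically different from baseline, and non-responsive (inactive) to the remainder.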

OR51A4 (Homo sapiens) = biological target: T2, OR51A4 (Homo sapiens) (UniProt Q8NGJ6)
T2 sequence (whole entry): T1 sequence (whole entry) with G59E, T94I, S97N, S167N, P227L, E235Q, G267R, M288T, K289N, W311R
In short: as §1

OR51A7 (Homo sapiens) = biological target: T3, OR51A7 (Homo sapiens) (UniProt Q8NH64)
T3 sequence (whole entry): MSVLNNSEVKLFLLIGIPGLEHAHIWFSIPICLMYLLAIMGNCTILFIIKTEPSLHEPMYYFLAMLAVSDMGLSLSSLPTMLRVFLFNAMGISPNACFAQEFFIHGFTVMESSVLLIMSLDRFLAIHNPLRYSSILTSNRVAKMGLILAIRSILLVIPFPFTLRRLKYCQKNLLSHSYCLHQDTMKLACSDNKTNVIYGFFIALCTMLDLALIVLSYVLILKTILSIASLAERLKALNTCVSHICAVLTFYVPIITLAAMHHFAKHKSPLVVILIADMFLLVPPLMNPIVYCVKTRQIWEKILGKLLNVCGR
In short: as §1

OR51B2 (Homo sapiens) = biological target: T4, OR51B2 (Homo sapiens) (UniProt Q9Y5P1)
T4 sequence (whole entry): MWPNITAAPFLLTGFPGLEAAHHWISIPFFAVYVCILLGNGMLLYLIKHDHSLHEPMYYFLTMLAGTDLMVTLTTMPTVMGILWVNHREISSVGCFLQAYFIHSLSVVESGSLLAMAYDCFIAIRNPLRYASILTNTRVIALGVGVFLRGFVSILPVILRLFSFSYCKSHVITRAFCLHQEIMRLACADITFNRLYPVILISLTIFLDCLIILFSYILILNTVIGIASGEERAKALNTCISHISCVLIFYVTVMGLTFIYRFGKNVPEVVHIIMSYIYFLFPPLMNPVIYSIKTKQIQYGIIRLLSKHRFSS
In short: as §1

OR51B4 (Homo sapiens) = biological target: T5, OR51B4 (Homo sapiens) (UniProt Q9Y5P0)
T5 sequence (whole entry): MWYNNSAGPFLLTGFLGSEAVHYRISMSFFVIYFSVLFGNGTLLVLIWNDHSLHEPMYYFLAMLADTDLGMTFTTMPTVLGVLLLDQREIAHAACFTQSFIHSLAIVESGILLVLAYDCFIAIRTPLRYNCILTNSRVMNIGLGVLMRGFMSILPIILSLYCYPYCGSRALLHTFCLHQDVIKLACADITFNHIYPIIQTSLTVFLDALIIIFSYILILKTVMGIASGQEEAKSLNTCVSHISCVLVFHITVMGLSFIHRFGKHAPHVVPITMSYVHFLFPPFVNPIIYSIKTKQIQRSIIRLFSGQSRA
In short: as §1

OR51B5 (Homo sapiens) = biological target: T6, OR51B5 (Homo sapiens) (UniProt Q9H339)
T6 sequence (whole entry): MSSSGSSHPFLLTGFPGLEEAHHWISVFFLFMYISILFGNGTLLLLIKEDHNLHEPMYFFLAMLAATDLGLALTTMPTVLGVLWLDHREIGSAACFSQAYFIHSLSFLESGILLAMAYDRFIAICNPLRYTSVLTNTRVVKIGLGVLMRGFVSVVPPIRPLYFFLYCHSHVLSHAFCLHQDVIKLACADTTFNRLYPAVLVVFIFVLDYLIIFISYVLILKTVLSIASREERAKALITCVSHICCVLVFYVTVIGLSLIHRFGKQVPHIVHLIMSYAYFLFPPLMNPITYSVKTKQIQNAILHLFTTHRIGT
In short: as §1

OR51B6 (Homo sapiens) = biological target: T7, OR51B6 (Homo sapiens) (UniProt Q9H340)
T7 sequence (whole entry): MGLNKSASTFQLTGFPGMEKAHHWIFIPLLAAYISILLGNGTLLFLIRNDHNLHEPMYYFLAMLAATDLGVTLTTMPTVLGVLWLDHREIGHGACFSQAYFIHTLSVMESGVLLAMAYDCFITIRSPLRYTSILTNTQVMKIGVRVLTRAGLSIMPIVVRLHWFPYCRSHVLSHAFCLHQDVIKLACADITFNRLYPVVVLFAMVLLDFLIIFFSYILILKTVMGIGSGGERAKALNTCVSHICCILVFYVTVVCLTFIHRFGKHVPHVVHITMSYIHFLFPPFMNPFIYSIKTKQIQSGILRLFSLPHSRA
In short: as §1

OR51D1 (Homo sapiens) = biological target: T8, OR51D1 (Homo sapiens) (UniProt Q8NGF3)
T8 sequence (whole entry): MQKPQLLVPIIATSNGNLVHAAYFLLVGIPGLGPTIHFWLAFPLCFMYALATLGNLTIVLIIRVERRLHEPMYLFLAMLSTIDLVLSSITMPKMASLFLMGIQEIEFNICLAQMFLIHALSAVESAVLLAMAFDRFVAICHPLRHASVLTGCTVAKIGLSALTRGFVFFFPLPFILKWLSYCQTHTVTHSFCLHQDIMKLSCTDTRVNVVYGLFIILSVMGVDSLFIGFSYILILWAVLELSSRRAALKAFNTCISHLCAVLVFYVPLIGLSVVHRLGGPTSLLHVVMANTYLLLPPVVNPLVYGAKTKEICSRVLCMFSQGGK
In short: as §1

OR51E1 (Homo sapiens) = biological target: T9, OR51E1 (Homo sapiens) (UniProt Q8TCB6)
T9 sequence (whole entry): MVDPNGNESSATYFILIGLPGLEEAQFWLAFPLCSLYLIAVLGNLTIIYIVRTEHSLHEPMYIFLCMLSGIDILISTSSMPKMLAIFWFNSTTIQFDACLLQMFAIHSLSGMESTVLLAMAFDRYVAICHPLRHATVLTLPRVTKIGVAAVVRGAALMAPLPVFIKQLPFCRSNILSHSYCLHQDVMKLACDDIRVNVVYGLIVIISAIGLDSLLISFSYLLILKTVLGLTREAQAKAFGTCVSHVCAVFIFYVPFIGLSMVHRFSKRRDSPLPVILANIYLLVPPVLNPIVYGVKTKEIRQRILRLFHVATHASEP
In short: as §1

OR51E2 (Homo sapiens) = biological target: T10, OR51E2 (Homo sapiens) (UniProt Q9H255)
T10 sequence (whole entry): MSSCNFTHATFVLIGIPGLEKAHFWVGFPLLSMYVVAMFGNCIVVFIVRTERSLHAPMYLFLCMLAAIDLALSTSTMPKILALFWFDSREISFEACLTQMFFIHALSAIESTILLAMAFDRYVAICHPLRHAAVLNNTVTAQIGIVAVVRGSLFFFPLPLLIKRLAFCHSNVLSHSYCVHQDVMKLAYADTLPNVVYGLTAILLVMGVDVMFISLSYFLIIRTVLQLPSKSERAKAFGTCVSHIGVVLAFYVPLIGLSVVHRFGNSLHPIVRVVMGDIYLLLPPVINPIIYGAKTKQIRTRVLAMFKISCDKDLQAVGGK
In short: as §1

OR51F1 (Homo sapiens) = biological target: T11, OR51F1 (Homo sapiens) (UniProt A6NGY5)
T11 sequence (whole entry): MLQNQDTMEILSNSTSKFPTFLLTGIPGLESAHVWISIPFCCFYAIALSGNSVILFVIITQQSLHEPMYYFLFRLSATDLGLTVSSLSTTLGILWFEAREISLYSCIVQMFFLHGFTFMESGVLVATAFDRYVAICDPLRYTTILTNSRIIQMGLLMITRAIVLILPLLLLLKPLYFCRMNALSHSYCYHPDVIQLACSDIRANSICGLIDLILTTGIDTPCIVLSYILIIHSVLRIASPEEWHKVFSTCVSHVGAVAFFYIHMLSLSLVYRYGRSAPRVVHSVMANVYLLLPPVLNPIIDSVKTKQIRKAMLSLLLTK
In short: as §1

OR51F2 (Homo sapiens) = biological target: T12, OR51F2 (Homo sapiens) (UniProt Q8NH61)
T12 sequence (whole entry): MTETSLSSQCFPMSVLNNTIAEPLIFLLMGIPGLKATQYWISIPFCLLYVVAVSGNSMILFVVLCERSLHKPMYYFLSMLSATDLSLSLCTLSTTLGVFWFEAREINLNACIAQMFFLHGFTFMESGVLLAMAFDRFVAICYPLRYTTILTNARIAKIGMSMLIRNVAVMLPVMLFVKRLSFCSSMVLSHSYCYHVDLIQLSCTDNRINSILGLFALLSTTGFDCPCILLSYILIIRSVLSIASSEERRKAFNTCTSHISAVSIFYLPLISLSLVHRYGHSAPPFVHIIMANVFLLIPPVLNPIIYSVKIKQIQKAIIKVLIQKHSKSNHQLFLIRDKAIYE
In short: as §1

OR51G1 (Homo sapiens) = biological target: T13, OR51G1 (Homo sapiens) (UniProt Q8NGK1)
T13 sequence (whole entry): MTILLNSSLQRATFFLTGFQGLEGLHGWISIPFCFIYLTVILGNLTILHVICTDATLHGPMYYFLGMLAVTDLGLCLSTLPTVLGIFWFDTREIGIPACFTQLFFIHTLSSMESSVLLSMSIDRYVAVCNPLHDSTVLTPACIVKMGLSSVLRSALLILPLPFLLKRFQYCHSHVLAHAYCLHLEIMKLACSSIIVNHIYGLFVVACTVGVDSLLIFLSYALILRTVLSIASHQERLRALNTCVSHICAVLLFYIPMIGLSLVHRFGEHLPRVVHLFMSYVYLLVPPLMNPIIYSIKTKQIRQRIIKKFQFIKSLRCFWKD
In short: as §1

OR51G2 (Homo sapiens) = biological target: T14, OR51G2 (Homo sapiens) (UniProt Q8NGK0)
T14 sequence (whole entry): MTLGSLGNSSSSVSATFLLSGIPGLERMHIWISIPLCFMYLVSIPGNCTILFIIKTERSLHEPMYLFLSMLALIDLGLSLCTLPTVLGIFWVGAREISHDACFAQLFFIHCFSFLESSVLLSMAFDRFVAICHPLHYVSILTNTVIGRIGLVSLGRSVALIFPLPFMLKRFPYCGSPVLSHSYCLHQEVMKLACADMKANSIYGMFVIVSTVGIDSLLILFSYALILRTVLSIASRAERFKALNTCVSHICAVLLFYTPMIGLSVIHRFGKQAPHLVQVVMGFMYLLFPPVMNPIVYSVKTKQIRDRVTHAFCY
In short: as §1

OR51I1 (Homo sapiens) = biological target: T15, OR51I1 (Homo sapiens) (UniProt Q9H343)
T15 sequence (whole entry): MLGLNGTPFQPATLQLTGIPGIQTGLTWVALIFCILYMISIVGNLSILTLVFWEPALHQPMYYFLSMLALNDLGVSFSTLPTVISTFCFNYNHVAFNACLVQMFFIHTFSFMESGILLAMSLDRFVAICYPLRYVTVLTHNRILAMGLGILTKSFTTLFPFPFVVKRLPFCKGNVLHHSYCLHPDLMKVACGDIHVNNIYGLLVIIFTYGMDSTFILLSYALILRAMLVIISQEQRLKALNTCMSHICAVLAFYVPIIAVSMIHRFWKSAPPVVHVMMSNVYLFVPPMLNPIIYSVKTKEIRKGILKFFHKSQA
In short: as §1

Measured: odorant receptor agonist call;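 further: active if original authors judged signal statistically different from baseline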

CCCCCC1CCCC(=O)O1 (stereo not given)
inactive: all assays above
